# What was measured:
# [1] = system: Mycobacterium tuberculosis; assay: Antimycobacterial activity against Mycobacterium tuberculosis H37Rv incubated for 5 days by resazurin dye based assay; format: functional; details: 120 h
# Escherichia coli [2] = assay: Antimicrobial activity against Escherichia coli ATCC BAA 2469 incubated for 18 hrs by microbroth dilution assay; format: functional; details: ATCC BAA 2469, 18 h
# Klebsiella pneumoniae [3] = assay: Antimicrobial activity against Klebsiella pneumoniae ATCC 700603 incubated for 18 hrs by microbroth dilution assay; format: functional; details: ATCC 700603, 18 h
# Acinetobacter baumannii [4] = assay: Antimicrobial activity against Acinetobacter baumannii ATCC BAA 1605 incubated for 18 hrs by microbroth dilution assay; format: functional; details: ATCC BAA 1605, 18 h
# Acinetobacter baumannii [5] = assay: Antimicrobial activity against Acinetobacter baumannii ATCC BAA747 incubated for 18 hrs by microbroth dilution assay; format: functional; details: ATCC BAA747, 18 h
# Escherichia coli [6] = assay: Antimicrobial activity against Escherichia coli ATCC 25922 incubated for 18 hrs by microbroth dilution assay; format: functional; details: ATCC 25922, 18 h
# Pseudomonas aeruginosa = assay: Antimicrobial activity against Pseudomonas aeruginosa ATCC 27853 incubated for 18 hrs by microbroth dilution assay; format: functional; details: ATCC 27853, 18 h
# Klebsiella pneumoniae [7] = assay: Antimicrobial activity against Klebsiella pneumoniae ATCC 13883 incubated for 18 hrs by microbroth dilution assay; format: functional; details: ATCC 13883, 18 h
# Plasmodium falciparum [8] = assay: Antimalarial activity against asexual blood stages of Plasmodium falciparum 3D7 infected in human erythrocytes incubated for 3 days by ELISA; format: functional, organism-based; details: 3D7, 72 h
# Summary of the method: (§1)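 Asexual blood-stage P. falciparum cultured in human erythrocytes; growth measured by HRP2 double-site sandwich ELISA. IC50 values are the mean of two independent double determinations.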
# [9] = biological target: T1, 1-deoxy-D-xylulose 5-phosphate reductoisomerase (Mycobacterium tuberculosis, UniProt P9WNS1); assay: Inhibition of recombinant Mycobacterium tuberculosis IspC expressed in Escherichia coli M15 using 1-deoxy-D-xylulose 5-phosphate as substrate by photometric assay
# T1 sequence (P9WNS1 whole entry): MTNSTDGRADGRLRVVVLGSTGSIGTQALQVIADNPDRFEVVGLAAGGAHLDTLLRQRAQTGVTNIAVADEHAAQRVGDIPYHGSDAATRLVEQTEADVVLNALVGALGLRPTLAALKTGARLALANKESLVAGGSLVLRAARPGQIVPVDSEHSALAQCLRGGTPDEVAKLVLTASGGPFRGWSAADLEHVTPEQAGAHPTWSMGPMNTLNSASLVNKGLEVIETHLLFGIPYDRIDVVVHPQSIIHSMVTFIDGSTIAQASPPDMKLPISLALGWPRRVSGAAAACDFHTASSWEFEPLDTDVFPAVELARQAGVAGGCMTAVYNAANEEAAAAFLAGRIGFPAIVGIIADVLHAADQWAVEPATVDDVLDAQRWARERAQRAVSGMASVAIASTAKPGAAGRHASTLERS
# HeLa = assay: Cytotoxicity against human HeLa cells assessed as reduction in cell viability incubated for 24 hrs by neutral red assay; format: cell-based
# Summary of the method: (§2)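 Cytotoxicity on HeLa monolayers quantified spectrophotometrically, given as the mean of two independent double determinations. SI is HeLa IC50 divided by the P. falciparum 3D7 IC50.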
# Plasmodium falciparum [10] = assay: Antimalarial activity against asexual blood stages of Plasmodium falciparum Dd2 infected in human erythrocytes incubated for 3 days by ELISA; format: functional, organism-based; details: Dd2, 72 h; summary of the method: as §1
# [11] = biological target: T2, 1-deoxy-D-xylulose 5-phosphate reductoisomerase, apicoplastic (Plasmodium falciparum (isolate 3D7), UniProt Q8IKG4); assay: Inhibition of recombinant Plasmodium falciparum IspC expressed in Escherichia coli using 1-deoxy-D-xylulose 5-phosphate as substrate by photometric assay
# T2 sequence (Q8IKG4 whole entry): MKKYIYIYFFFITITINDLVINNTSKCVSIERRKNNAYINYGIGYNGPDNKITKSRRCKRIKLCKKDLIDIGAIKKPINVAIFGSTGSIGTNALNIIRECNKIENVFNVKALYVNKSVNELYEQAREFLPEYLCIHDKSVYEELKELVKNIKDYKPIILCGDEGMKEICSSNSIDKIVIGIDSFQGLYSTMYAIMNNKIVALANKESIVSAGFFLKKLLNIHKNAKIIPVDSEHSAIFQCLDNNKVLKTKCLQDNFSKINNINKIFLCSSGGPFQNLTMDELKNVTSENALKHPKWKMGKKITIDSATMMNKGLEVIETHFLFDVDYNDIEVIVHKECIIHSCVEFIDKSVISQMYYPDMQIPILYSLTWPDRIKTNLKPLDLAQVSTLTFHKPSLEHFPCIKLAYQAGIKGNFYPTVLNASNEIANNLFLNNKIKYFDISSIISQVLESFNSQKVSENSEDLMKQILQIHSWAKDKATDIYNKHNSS
# Summary of the method: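 P. falciparum IspC expressed in E. coli. Reaction mix: 100 mM Tris-HCl pH 7.6, 5 mM MnCl2, 5 mM DTT, 0.5 mM NADPH, 0.02 U enzyme. Inhibitor tested as a 1:3 series from 200 to 0.003 µM. Started with 0.5 mM DXP; read at 340 nm, room temperature. IC50 calculated from at least eight data points; generally two to three independent determinations.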
# [12] = Selectivity index, ratio of IC50 for human HeLa cells to IC50 for Plasmodium falciparum 3D7; format: toxicity; details: read-out: Ratio IC50; summary of the method: as §2
# [13] = biological target: T3, 1-deoxy-D-xylulose 5-phosphate reductoisomerase (Escherichia coli, UniProt W8T2T2); assay: Inhibition of recombinant Escherichia coli IspC expressed in Escherichia coli M15 using 1-deoxy-D-xylulose 5-phosphate as substrate by photometric assay
# T3 sequence (W8T2T2 whole entry): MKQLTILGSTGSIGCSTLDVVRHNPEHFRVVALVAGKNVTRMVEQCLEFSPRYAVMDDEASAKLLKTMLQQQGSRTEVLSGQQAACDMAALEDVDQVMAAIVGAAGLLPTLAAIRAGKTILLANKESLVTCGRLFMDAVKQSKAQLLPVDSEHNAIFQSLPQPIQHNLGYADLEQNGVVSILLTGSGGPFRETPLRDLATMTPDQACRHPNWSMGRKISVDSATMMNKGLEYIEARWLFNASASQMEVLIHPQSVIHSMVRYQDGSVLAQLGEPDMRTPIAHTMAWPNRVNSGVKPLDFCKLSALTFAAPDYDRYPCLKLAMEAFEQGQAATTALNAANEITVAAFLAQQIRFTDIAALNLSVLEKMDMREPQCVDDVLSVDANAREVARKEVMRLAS
# Summary of the method: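 E. coli IspC, His-tagged, expressed in E. coli M15 pREP4 (IPTG 1 mM, 36 h at 20 °C) and purified by Ni2+-chelate chromatography to about 95% purity. Reaction mix: 100 mM Tris-HCl pH 7.6, 5 mM MnCl2, 5 mM DTT, 0.5 mM NADPH, 0.02 U enzyme. Inhibitor tested as a 1:3 series from 200 to 0.003 µM. Started with 0.5 mM DXP; NADPH consumption read at 340 nm, room temperature. IC50 fitted from at least eight points.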
compound,measurement,setting,value
CN(O)C(=O)CSC(c1ccc(Cl)c(Cl)c1)P(=O)(O)O (racemic),MIC,[1],> 100 µM
same,MIC,Escherichia coli [2],> 100 µM
same,MIC,Klebsiella pneumoniae [3],> 100 µM
same,MIC,Acinetobacter baumannii [4],> 100 µM
same,MIC,Acinetobacter baumannii [5],> 100 µM
same,MIC,Escherichia coli [6],> 100 µM
same,MIC,Pseudomonas aeruginosa,> 100 µM
same,MIC,Klebsiella pneumoniae [7],> 100 µM
CN(O)C(=O)CSC(c1cccc2ccccc12)P(=O)(O)O (racemic),MIC,[1],> 100 µM
same,MIC,Escherichia coli [2],> 100 µM
same,MIC,Klebsiella pneumoniae [3],> 100 µM
same,MIC,Acinetobacter baumannii [4],> 100 µM
same,MIC,Acinetobacter baumannii [5],> 100 µM
same,MIC,Escherichia coli [6],> 100 µM
same,MIC,Pseudomonas aeruginosa,> 100 µM
same,MIC,Klebsiella pneumoniae [7],> 100 µM
Cc1ccc(C(SCC(=O)N(C)O)P(=O)(O)O)cc1 (racemic),MIC,[1],> 100 µM
same,MIC,Escherichia coli [2],> 100 µM
same,MIC,Klebsiella pneumoniae [3],> 100 µM
same,MIC,Acinetobacter baumannii [4],> 100 µM
same,MIC,Acinetobacter baumannii [5],> 100 µM
same,MIC,Escherichia coli [6],> 100 µM
same,MIC,Pseudomonas aeruginosa,> 100 µM
same,MIC,Klebsiella pneumoniae [7],> 100 µM
Cc1ccc(C(SCC(=O)NO)P(=O)(O)O)cc1 (racemic),MIC,[1],> 100 µM
same,MIC,Escherichia coli [2],> 100 µM
same,MIC,Klebsiella pneumoniae [3],> 100 µM
same,IC50,Plasmodium falciparum [8],6.5 µM
same,IC50,[9],8.2 µM
same,IC50,HeLa,> 1000 µM
same,IC50,Plasmodium falciparum [10],8 µM
same,IC50,[11],0.032 µM
same,MIC,Acinetobacter baumannii [4],> 100 µM
same,MIC,Acinetobacter baumannii [5],> 100 µM
same,MIC,Escherichia coli [6],> 100 µM
same,MIC,Pseudomonas aeruginosa,> 100 µM
same,selectivity ratio,[12],> 150
same,MIC,Klebsiella pneumoniae [7],> 100 µM
same,IC50,[13],0.29 µM
COc1cc(OC)cc(C(SCC(=O)NO)P(=O)(O)O)c1 (racemic),MIC,[1],> 100 µM
same,MIC,Escherichia coli [2],> 100 µM
same,MIC,Klebsiella pneumoniae [3],> 100 µM
same,IC50,Plasmodium falciparum [8],0.33 µM
same,IC50,[9],44 µM
same,IC50,HeLa,> 1000 µM
same,IC50,Plasmodium falciparum [10],0.27 µM
same,IC50,[11],0.024 µM
same,MIC,Acinetobacter baumannii [4],> 100 µM
same,MIC,Acinetobacter baumannii [5],> 100 µM
same,MIC,Escherichia coli [6],> 100 µM
same,MIC,Pseudomonas aeruginosa,> 100 µM
same,selectivity ratio,[12],> 3000
same,MIC,Klebsiella pneumoniae [7],> 100 µM
same,IC50,[13],0.68 µM
O=C(CSC(c1cc(F)cc(F)c1)P(=O)(O)O)NO (racemic),MIC,[1],> 100 µM
same,MIC,Escherichia coli [2],> 100 µM
same,MIC,Klebsiella pneumoniae [3],> 100 µM
same,IC50,Plasmodium falciparum [8],1.2 µM
same,IC50,[9],0.32 µM
same,IC50,HeLa,> 1000 µM
same,IC50,Plasmodium falciparum [10],0.87 µM
same,IC50,[11],0.011 µM
same,MIC,Acinetobacter baumannii [4],> 100 µM
same,MIC,Acinetobacter baumannii [5],> 100 µM
same,MIC,Escherichia coli [6],> 100 µM
same,MIC,Pseudomonas aeruginosa,> 100 µM
same,selectivity ratio,[12],> 810
same,MIC,Klebsiella pneumoniae [7],> 100 µM
same,IC50,[13],0.013 µM
CN(O)C(=O)CSC(c1cc(F)cc(F)c1)P(=O)(O)O (racemic),MIC,[1],> 100 µM
same,MIC,Escherichia coli [2],> 100 µM
same,MIC,Klebsiella pneumoniae [3],> 100 µM
same,IC50,Plasmodium falciparum [8],0.15 µM
same,IC50,[9],0.11 µM
same,IC50,HeLa,> 1000 µM
same,IC50,Plasmodium falciparum [10],0.13 µM
same,IC50,[11],0.013 µM
same,MIC,Acinetobacter baumannii [4],> 100 µM
same,MIC,Acinetobacter baumannii [5],> 100 µM
same,MIC,Escherichia coli [6],> 100 µM
same,MIC,Pseudomonas aeruginosa,> 100 µM
same,selectivity ratio,[12],> 6700
same,MIC,Klebsiella pneumoniae [7],> 100 µM
same,IC50,[13],0.018 µM
COc1cc(OC)cc(C(SCC(=O)N(C)O)P(=O)(O)O)c1 (racemic),MIC,[1],> 100 µM
same,MIC,Escherichia coli [2],> 100 µM
same,MIC,Klebsiella pneumoniae [3],> 100 µM
same,IC50,Plasmodium falciparum [8],0.16 µM
same,IC50,[9],4.4 µM
same,IC50,HeLa,> 1000 µM
same,IC50,Plasmodium falciparum [10],0.18 µM
same,IC50,[11],0.02 µM
same,MIC,Acinetobacter baumannii [4],> 100 µM
same,MIC,Acinetobacter baumannii [5],> 100 µM
same,MIC,Escherichia coli [6],> 100 µM
same,MIC,Pseudomonas aeruginosa,> 100 µM
same,selectivity ratio,[12],> 6400
same,MIC,Klebsiella pneumoniae [7],> 100 µM
same,IC50,[13],0.16 µM
O=CN(O)CCCP(=O)(O)O [FOSMIDOMYCIN SODIUM],IC50,[13],0.22 µM

# Reference: ChEMBL document CHEMBL4406820, “Novel reverse thia-analogs of fosmidomycin: Synthesis and antiplasmodial activity” (Eur J Med Chem, 2019)
